Here are results for 15 compounds from ChEMBL document CHEMBL1124207, “Effect of the CH2NH and CH2NAc peptide bond isosteres on the antagonistic and histamine releasing activities of a luteinizing hormone-releasing hormone analogue” (1988).

In brackets after ≈: the same amount, converted by molar mass. Square brackets hold non-standard residues; d marks the D form. Peptide text beside a SMILES is read from it. d2Nal = N[C@H](Cc1ccc2ccccc2c1)C(=O)O

Holding throughout (assay type): functional
For assay [1], the species on record is Rattus norvegicus. As to the kind of experiment: Antiovulatory activity expressed as the percentage of rats blocked at 50 ug. In a few lines:
(§1)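 Female Sprague-Dawley rats dosed in a 40% propane-1,2-diol/0.9% saline vehicle in a standard antiovulatory assay. The read-out is ovulation block, reported as the percentage of n rats not ovulating at x μg of analogue.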

The species named for assay [2] is Rattus norvegicus. Description: In vitro histamine releasing activity determined with peritoneal mast cells from male Sprague-Dawley rats. The conditions noted are these: Mast cell, read-out: ED50 (the source's name).
For assay [3], the species on record is Rattus norvegicus. Description: Antiovulatory activity expressed as the percentage of rats blocked at 6 ug. Put shortly:
as §1

Assay [4] is filed under the species Rattus norvegicus. Description: Antiovulatory activity expressed as the percentage of rats blocked at 12 ug. Put shortly:
as §1

The species entered for assay [5] is Rattus norvegicus. As to the kind of experiment: Antiovulatory activity expressed as the percentage of rats blocked at 0.5 ug. Put shortly:
as §1

Take `CC(=O)N[C@H](Cc1ccc2ccccc2c1)C(=O)N[C@H](Cc1ccccc1)C(=O)N[C@H](Cc1ccccc1)C(=O)N[C@@H](CO)C(=O)N[C@@H](Cc1ccc(O)cc1)C(=O)N[C@H](CCCN=C(N)N)C(=O)N[C@H](CN[C@@H](CCCN=C(N)N)C(=O)N1CCC[C@H]1C(=O)N[C@H](C)C(=O)O)Cc1ccccc1`: the Rats blocked in assay [1] is given as 0%. The EC50 in assay [2] was 0.46 µg/mL (≈ 0.325 µM).
Turning to `CC(=O)N[C@H](Cc1ccc2ccccc2c1)C(=O)N[C@H](Cc1ccccc1)C(=O)N[C@H](Cc1ccccc1)C(=O)N[C@@H](CO)C(=O)N[C@@H](Cc1ccc(O)cc1)C(=O)N[C@@H](CCCCN)CN(C(C)=O)[C@@H](Cc1ccccc1)C(=O)N[C@@H](CCCN=C(N)N)C(=O)N1CCC[C@H]1C(=O)N[C@H](C)C(=O)O`, in assay [1], the Rats blocked is reported as 33%. The EC50 in assay [2] was found to be 1.5 µg/mL (≈ 1.05 µM).
Take `CCN(CC)[C@H](Cc1ccc2ccccc2c1)C(=O)N[C@H](Cc1ccccc1)C(=O)N[C@H](Cc1ccccc1)C(=O)N[C@@H](CO)C(=O)N[C@@H](Cc1ccc(O)cc1)C(=O)N[C@H](CCCN=C(N)N)C(=O)N[C@@H](Cc1ccccc1)C(=O)N[C@@H](CCCN=C(N)N)C(=O)N1CCC[C@H]1C(=O)N[C@H](C)C(=O)O`: the EC50 in assay [2] was 0.45 µg/mL (≈ 0.312 µM). In addition, in assay [3], the Rats blocked was determined as 0%.
For `CC(=O)N[C@H](Cc1ccc2ccccc2c1)C(=O)N[C@H](Cc1ccccc1)C(=O)N[C@H](Cc1ccccc1)C(=O)N[C@@H](CO)C(=O)N[C@@H](Cc1ccc(O)cc1)C(=O)N[C@H](CCCN=C(N)N)C(=O)N[C@@H](Cc1ccccc1)C(=O)N[C@@H](CCCN=C(N)N)C(=O)N1CCC[C@@H]1CN[C@H](C)C(=O)O`, the EC50 in assay [2] was 0.21 µg/mL (≈ 0.148 µM). The Rats blocked in assay [4] is 92%; in assay [3], 44%.
With `CC(=O)N[C@H](Cc1ccc2ccccc2c1)C(=O)N[C@H](Cc1ccccc1)C(=O)N[C@H](Cc1ccccc1)C(=O)N[C@@H](CO)C(=O)N[C@@H](Cc1ccc(O)cc1)C(=O)N[C@@H](CCCCN)CN[C@@H](Cc1ccccc1)C(=O)N[C@@H](CCCN=C(N)N)C(=O)N1CCC[C@H]1C(=O)N[C@H](C)C(=O)O`, in assay [1], the Rats blocked was 60%. Further, the EC50 in assay [2] stood at 1.9 µg/mL (≈ 1.37 µM).
On to `CC(=O)N[C@H](Cc1ccc2ccccc2c1)C(=O)N[C@H](Cc1ccccc1)C(=O)N[C@H](Cc1ccccc1)C(=O)N[C@@H](CO)C(=O)N[C@@H](Cc1ccc(O)cc1)C(=O)N[C@H](CCCN=C(N)N)C(=O)N[C@@H](Cc1ccccc1)C(=O)N[C@@H](CCCN=C(N)N)C(=O)N1CCC[C@@H]1CN(C(C)=O)[C@H](C)C(=O)O`, for which the results for the Rats blocked in assay [1] and in assay [4] were 100% and 75%, respectively. The EC50 in assay [2] is 0.28 µg/mL (≈ 0.192 µM).
`CC(=O)N[C@H](Cc1ccc2ccccc2c1)C(=O)N[C@H](Cc1ccccc1)C(=O)N[C@H](Cc1ccccc1)C(=O)N[C@@H](CO)C(=O)N[C@@H](Cc1ccc(O)cc1)CN(C(C)=O)[C@H](CCCN=C(N)N)C(=O)N[C@@H](Cc1ccccc1)C(=O)N[C@@H](CCCN=C(N)N)C(=O)N1CCC[C@H]1C(=O)N[C@H](C)C(=O)O` had a Rats blocked in assay [1] of 0%. Also, in assay [2], the EC50 was 4 µg/mL (≈ 2.74 µM).
With `CC(=O)N[C@H](Cc1ccc2ccccc2c1)C(=O)N[C@H](Cc1ccccc1)C(=O)N[C@H](Cc1ccccc1)C(=O)N[C@@H](CO)CN(C(C)=O)[C@@H](Cc1ccc(O)cc1)C(=O)N[C@H](CCCN=C(N)N)C(=O)N[C@@H](Cc1ccccc1)C(=O)N[C@@H](CCCN=C(N)N)C(=O)N1CCC[C@H]1C(=O)N[C@H](C)C(=O)O`, the Rats blocked in assay [1] turned out to be 0%. In assay [2], the EC50 is 0.45 µg/mL (≈ 0.309 µM).
For `CC(=O)N[C@H](CN[C@H](Cc1ccccc1)C(=O)N[C@H](Cc1ccccc1)C(=O)N[C@@H](CO)C(=O)N[C@@H](Cc1ccc(O)cc1)C(=O)N[C@H](CCCN=C(N)N)C(=O)N[C@@H](Cc1ccccc1)C(=O)N[C@@H](CCCN=C(N)N)C(=O)N1CCC[C@H]1C(=O)N[C@H](C)C(=O)O)Cc1ccc2ccccc2c1`, in assay [1], the Rats blocked came to 0%. For the same compound, in assay [2], the EC50 stood at 1.5 µg/mL (≈ 1.06 µM).
For `CC(=O)N[C@H](Cc1ccc2ccccc2c1)C(=O)N[C@H](CN[C@H](Cc1ccccc1)C(=O)N[C@@H](CO)C(=O)N[C@@H](Cc1ccc(O)cc1)C(=O)N[C@H](CCCN=C(N)N)C(=O)N[C@@H](Cc1ccccc1)C(=O)N[C@@H](CCCN=C(N)N)C(=O)N1CCC[C@H]1C(=O)N[C@H](C)C(=O)O)Cc1ccccc1` the same measures were 0% and 0.35 µg/mL (≈ 0.247 µM).
For `CCN[C@H](Cc1ccc2ccccc2c1)C(=O)N[C@H](Cc1ccccc1)C(=O)N[C@H](Cc1ccccc1)C(=O)N[C@@H](CO)C(=O)N[C@@H](Cc1ccc(O)cc1)C(=O)N[C@H](CCCN=C(N)N)C(=O)N[C@@H](Cc1ccccc1)C(=O)N[C@@H](CCCN=C(N)N)C(=O)N1CCC[C@H]1C(=O)N[C@H](C)C(=O)O`, the EC50 in assay [2] amounted to 0.34 µg/mL (≈ 0.24 µM). Moreover, the Rats blocked in assay [3] was 17%.
In turn, `CC(=O)N[C@H](Cc1ccc2ccccc2c1)C(=O)N[C@H](Cc1ccccc1)C(=O)N[C@H](CN[C@@H](CO)C(=O)N[C@@H](Cc1ccc(O)cc1)C(=O)N[C@H](CCCN=C(N)N)C(=O)N[C@@H](Cc1ccccc1)C(=O)N[C@@H](CCCN=C(N)N)C(=O)N1CCC[C@H]1C(=O)N[C@H](C)C(=O)O)Cc1ccccc1` yielded a Rats blocked in assay [1] of 0%. Moreover, the EC50 in assay [2] turned out to be 0.43 µg/mL (≈ 0.304 µM).
With `CC(=O)N[C@H](Cc1ccc2ccccc2c1)C(=O)N[C@H](Cc1ccccc1)C(=O)N[C@H](Cc1ccccc1)C(=O)N[C@@H](CO)CN[C@@H](Cc1ccc(O)cc1)C(=O)N[C@H](CCCN=C(N)N)C(=O)N[C@@H](Cc1ccccc1)C(=O)N[C@@H](CCCN=C(N)N)C(=O)N1CCC[C@H]1C(=O)N[C@H](C)C(=O)O`, the EC50 in assay [2] was determined as 0.19 µg/mL (≈ 0.134 µM). Moreover, the Rats blocked in assay [4] is given as 63%.
`CC(=O)N[C@H](Cc1ccc2ccccc2c1)C(=O)N[C@H](Cc1ccccc1)C(=O)N[C@H](Cc1ccccc1)C(=O)N[C@@H](CO)C(=O)N[C@H](CN[C@H](CCCN=C(N)N)C(=O)N[C@@H](Cc1ccccc1)C(=O)N[C@@H](CCCN=C(N)N)C(=O)N1CCC[C@H]1C(=O)N[C@H](C)C(=O)O)Cc1ccc(O)cc1`: the EC50 in assay [2] stood at 1.5 µg/mL (≈ 1.06 µM). In assay [4], this compound yielded a Rats blocked of 100%.
`CC(=O)N[C@H](Cc1ccc2ccccc2c1)C(=O)N[C@H](Cc1ccccc1)C(=O)N[C@H](Cc1ccccc1)C(=O)N[C@@H](CO)C(=O)N[C@@H](Cc1ccc(O)cc1)C(=O)N[C@H](CCCN=C(N)N)C(=O)N[C@@H](Cc1ccccc1)C(=O)N[C@@H](CCCN=C(N)N)C(=O)N1CCC[C@H]1C(=O)N[C@H](C)C(N)=O` (Ac-[d2Nal][dF][dF]SY[dR]FRP[dA]-NH2) came in with a Rats blocked in assay [5] of 56%. For the same compound, the EC50 in assay [2] was 0.11 µg/mL (≈ 0.077 µM).
